According to ChEMBL document CHEMBL2021913, “Synthesis and biological evaluation of some novel thiazole substituted benzotriazole derivatives” (2012):
≈ marks a conversion by molar mass, not a printed value. Calls of active or inactive are those of the source. No cut-off for these calls is given here.

Experiments:
Type in all cases: functional
Bacillus subtilis [1] = assay: Antimicrobial activity against Bacillus subtilis 2250 at 35 degC after 18 to 24 hrs by NCCLS method based antimicrobial assay; conditions: for MBC: read-out: MBC99.9
Pseudomonas aeruginosa [2] = assay: Antimicrobial activity against Pseudomonas aeruginosa 2036 at 35 degC after 18 to 24 hrs by NCCLS method based antimicrobial assay; conditions: for MBC: read-out: MBC99.9
Aspergillus niger [3] = assay: Antimicrobial activity against Aspergillus niger 545 at 35 degC after 48 hrs by CLSI method based antimicrobial assay; conditions: Aspergillus niger, 545, 48 h; for MFC: read-out: MFC99.9
Outline: (§1)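 Broth microdilution following CLSI guidelines over 256 to 1 µg/mL. MIC90 is the lowest concentration completely inhibiting growth. For MFC, 0.1 mL from each tube spread on agar and CFU counted after 48 h at 35 °C; MFC is lowest concentration killing 99.9% of inoculum. MFC/MIC ratio calculated: […], ≤4 as fungicidal.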

Candida albicans [4] = assay: Antimicrobial activity against Candida albicans 3471 at 35 degC after 48 hrs by CLSI method based antimicrobial assay; conditions: Candida albicans, 3471, 48 h; for MFC: read-out: MFC99.9; outline: as §1
Aspergillus niger [5] = assay: Ratio of MFC99.9 to MIC90 for Aspergillus niger 545 at 35 degC after 48 hrs by CLSI method based antimicrobial assay; outline: as §1
Candida albicans [6] = assay: Ratio of MFC99.9 to MIC90 for Candida albicans 3471 at 35 degC after 48 hrs by CLSI method based antimicrobial assay; outline: as §1
Staphylococcus aureus [7] = assay: Antimicrobial activity against Staphylococcus aureus 2079 at 128 ug/disc at 35 degC after 24 hrs by agar-well diffusion assay; conditions: for zone of inhibition at 128 µg/disc: Staphylococcus aureus, 2079, 24 h, read-out: DIZ
Outline: (§2)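 Agar-well diffusion: 24 h bacterial cultures adjusted to 0.5 McFarland (1.5 × 10⁸ CFU/mL) and mixed into molten Mueller-Hinton agar before pouring. 6 mm wells punched and each filled with 50 µL of compound stock or control. Plates incubated 35 °C for 24 h. Zone of growth inhibition diameter measured with vernier caliper.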

Escherichia coli [8] = assay: Antimicrobial activity against Escherichia coli 2109 at 128 ug/disc at 35 degC after 24 hrs by agar-well diffusion assay; conditions: for zone of inhibition at 128 µg/disc: Escherichia coli, 2109, 24 h, read-out: DIZ; outline: as §2
Bacillus subtilis [9] = assay: Antimicrobial activity against Bacillus subtilis 2250 at 128 ug/disc at 35 degC after 24 hrs by agar-well diffusion assay; conditions: for zone of inhibition at 128 µg/disc: Bacillus subtilis, 2250, 24 h, read-out: DIZ; outline: as §2
Pseudomonas aeruginosa [10] = assay: Antimicrobial activity against Pseudomonas aeruginosa 2036 at 128 ug/disc at 35 degC after 24 hrs by agar-well diffusion assay; conditions: for zone of inhibition at 128 µg/disc: Pseudomonas aeruginosa, 2036, 24 h, read-out: DIZ; outline: as §2
Aspergillus niger [11] = assay: Antimicrobial activity against Aspergillus niger 545 at 128 ug/disc at 37 degC after 24 to 72 hrs by agar-well diffusion assay; conditions: read-out: DIZ
Outline: (§3)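 Potato dextrose agar base plates overlaid with seeded agar cooled to 40 °C and inoculated with spores from 10-day cultures, final 1 × 10⁶ spores/mL. Compounds dissolved in DMSO at 128 µg/mL and applied on 6 mm filter-paper discs placed on chilled seeded medium. Nystatin positive control, DMSO negative control. Incubation 24–72 h at 37 °C. Inhibition zone diameter read by vernier caliper.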

Candida albicans [12] = assay: Antimicrobial activity against Candida albicans 3471 at 128 ug/disc at 37 degC after 24 to 72 hrs by agar-well diffusion assay; conditions: read-out: DIZ; outline: as §3
Staphylococcus aureus [13] = assay: Antimicrobial activity against Staphylococcus aureus 2079 at 35 degC after 18 to 24 hrs by NCCLS method based antimicrobial assay; conditions: for MBC: read-out: MBC99.9
Escherichia coli [14] = assay: Antimicrobial activity against Escherichia coli 2109 at 35 degC after 18 to 24 hrs by NCCLS method based antimicrobial assay; conditions: for MBC: read-out: MBC99.9

SMILES	MBC99.9 (Bacillus subtilis [1])	MIC (Bacillus subtilis [1])	MIC (Pseudomonas aeruginosa [2])	MIC (Aspergillus niger [3]) [µg/mL]	MFC (Aspergillus niger [3]) [µg/mL]	MIC (Candida albicans [4]) [µg/mL]	MFC (Candida albicans [4]) [µg/mL]	Ratio (Aspergillus niger [5])	Ratio (Candida albicans [6])	zone of inhibition at 128 µg/disc (Staphylococcus aureus [7]) [mm]	diameter of the inhibition zone (DIZ) (Escherichia coli [8])	zone of inhibition at 128 µg/disc (Aspergillus niger [11]) [mm]	zone of inhibition at 128 µg/disc (Candida albicans [12]) [mm]	MIC (Staphylococcus aureus [13])	MBC (Staphylococcus aureus [13]) [µg/mL]	MBC99.9 (Escherichia coli [14])	MIC (Escherichia coli [14])	MBC99.9 (Pseudomonas aeruginosa [2])	diameter of the inhibition zone (DIZ) (Pseudomonas aeruginosa [10])	MBC (Bacillus subtilis [1]) [µg/mL]	also measured
O=[N+]([O-])c1ccc(/C(Cn2nnc3ccccc32)=N\Nc2nc(-c3ccc(F)cc3)cs2)cc1	inactive	inactive	32 µg/mL (≈ 67.6 µM)	32 (≈ 67.6 µM)	64 (≈ 135 µM)	128 (≈ 270 µM)	256 (≈ 541 µM)	2	2	26.5	inactive	17.8	12.2	32 µg/mL (≈ 67.6 µM)	64 (≈ 135 µM)	inactive	inactive	–	–	–	MBC (Pseudomonas aeruginosa [2]): 32 µg/mL (≈ 67.6 µM); diameter of the inhibition zone (DIZ) (Bacillus subtilis [9]): inactive; zone of inhibition at 128 µg/disc (Pseudomonas aeruginosa [10]): 20.7 mm
Fc1ccc(-c2csc(N/N=C(/Cn3nnc4ccccc43)c3cc(C(F)(F)F)cc(C(F)(F)F)c3)n2)cc1	inactive	inactive	inactive	32 (≈ 56.7 µM)	64 (≈ 113 µM)	32 (≈ 56.7 µM)	128 (≈ 227 µM)	2	4	24.3	inactive	16.8	18.4	32 µg/mL (≈ 56.7 µM)	64 (≈ 113 µM)	inactive	inactive	inactive	inactive	–	diameter of the inhibition zone (DIZ) (Bacillus subtilis [9]): inactive
Fc1ccc(-c2csc(N/N=C(/Cn3nnc4ccccc43)c3ccc(Cl)cc3)n2)cc1	–	128 µg/mL (≈ 276 µM)	128 µg/mL (≈ 276 µM)	16 (≈ 34.6 µM)	32 (≈ 69.1 µM)	16 (≈ 34.6 µM)	64 (≈ 138 µM)	2	4	24.7	–	20.1	21.3	64 µg/mL (≈ 138 µM)	32 (≈ 69.1 µM)	–	64 µg/mL (≈ 138 µM)	–	–	128 (≈ 276 µM)	MBC (Pseudomonas aeruginosa [2]): 256 µg/mL (≈ 553 µM); zone of inhibition at 128 µg/disc (Escherichia coli [8]): 17.6 mm; zone of inhibition at 128 µg/disc (Bacillus subtilis [9]): 16.9 mm; zone of inhibition at 128 µg/disc (Pseudomonas aeruginosa [10]): 14.3 mm; MBC (Escherichia coli [14]): 128 µg/mL (≈ 276 µM)
Fc1ccc(/C(Cn2nnc3ccccc32)=N\Nc2nc(-c3ccc(F)cc3)cs2)cc1	–	64 µg/mL (≈ 143 µM)	128 µg/mL (≈ 287 µM)	16 (≈ 35.8 µM)	64 (≈ 143 µM)	16 (≈ 35.8 µM)	32 (≈ 71.7 µM)	4	2	20.1	–	19.1	21.1	64 µg/mL (≈ 143 µM)	128 (≈ 287 µM)	–	128 µg/mL (≈ 287 µM)	–	–	128 (≈ 287 µM)	MBC (Pseudomonas aeruginosa [2]): 256 µg/mL (≈ 573 µM); zone of inhibition at 128 µg/disc (Escherichia coli [8]): 15 mm; zone of inhibition at 128 µg/disc (Pseudomonas aeruginosa [10]): 11.8 mm; MBC (Escherichia coli [14]): 128 µg/mL (≈ 287 µM)
Clc1ccc(/C(Cn2nnc3ccccc32)=N\Nc2nc(-c3ccc(Br)cc3)cs2)cc1	–	128 µg/mL (≈ 244 µM)	inactive	64 (≈ 122 µM)	64 (≈ 122 µM)	32 (≈ 61.1 µM)	128 (≈ 244 µM)	1	4	–	inactive	15.2	18	inactive	–	inactive	inactive	inactive	inactive	256 (≈ 489 µM)	diameter of the inhibition zone (DIZ) (Staphylococcus aureus [7]): inactive; zone of inhibition at 128 µg/disc (Bacillus subtilis [9]): 13.8 mm; MBC99.9 (Staphylococcus aureus [13]): inactive
O=[N+]([O-])c1ccc(-c2csc(N/N=C(/Cn3nnc4ccccc43)c3ccc(F)cc3)n2)cc1	–	128 µg/mL (≈ 270 µM)	inactive	32 (≈ 67.6 µM)	128 (≈ 270 µM)	32 (≈ 67.6 µM)	64 (≈ 135 µM)	4	2	–	inactive	16.2	18.7	inactive	–	inactive	inactive	inactive	inactive	256 (≈ 541 µM)	diameter of the inhibition zone (DIZ) (Staphylococcus aureus [7]): inactive; zone of inhibition at 128 µg/disc (Bacillus subtilis [9]): 14.9 mm; MBC99.9 (Staphylococcus aureus [13]): inactive
Fc1ccc(/C(Cn2nnc3ccccc32)=N\Nc2nc(-c3cc(C(F)(F)F)cc(C(F)(F)F)c3)cs2)cc1	–	32 µg/mL (≈ 56.7 µM)	inactive	32 (≈ 56.7 µM)	128 (≈ 227 µM)	32 (≈ 56.7 µM)	64 (≈ 113 µM)	4	2	19.2	inactive	17.5	17.4	128 µg/mL (≈ 227 µM)	128 (≈ 227 µM)	inactive	inactive	inactive	inactive	64 (≈ 113 µM)	zone of inhibition at 128 µg/disc (Bacillus subtilis [9]): 24.1 mm
Fc1ccc(-c2csc(N/N=C(/Cn3nnc4ccccc43)c3ccc(Br)cc3)n2)cc1	inactive	inactive	32 µg/mL (≈ 63.1 µM)	32 (≈ 63.1 µM)	64 (≈ 126 µM)	32 (≈ 63.1 µM)	128 (≈ 252 µM)	2	4	–	–	17.6	16.8	inactive	–	–	128 µg/mL (≈ 252 µM)	–	–	–	MBC (Pseudomonas aeruginosa [2]): 64 µg/mL (≈ 126 µM); diameter of the inhibition zone (DIZ) (Staphylococcus aureus [7]): inactive; zone of inhibition at 128 µg/disc (Escherichia coli [8]): 18.7 mm; diameter of the inhibition zone (DIZ) (Bacillus subtilis [9]): inactive; zone of inhibition at 128 µg/disc (Pseudomonas aeruginosa [10]): 19.8 mm; MBC99.9 (Staphylococcus aureus [13]): inactive; MBC (Escherichia coli [14]): 128 µg/mL (≈ 252 µM)
O=[N+]([O-])c1ccc(/C(Cn2nnc3ccccc32)=N\Nc2nc(-c3cc(C(F)(F)F)cc(C(F)(F)F)c3)cs2)cc1	inactive	inactive	inactive	32 (≈ 54.1 µM)	64 (≈ 108 µM)	128 (≈ 216 µM)	256 (≈ 433 µM)	2	2	–	–	17.9	19	inactive	–	–	128 µg/mL (≈ 216 µM)	inactive	inactive	–	diameter of the inhibition zone (DIZ) (Staphylococcus aureus [7]): inactive; zone of inhibition at 128 µg/disc (Escherichia coli [8]): 15 mm; diameter of the inhibition zone (DIZ) (Bacillus subtilis [9]): inactive; MBC99.9 (Staphylococcus aureus [13]): inactive; MBC (Escherichia coli [14]): 256 µg/mL (≈ 433 µM)
